ChEMBL document CHEMBL1137848, “Discovery of isoxazolinone antibacterial agents. Nitrogen as a replacement for the stereogenic center found in oxazolidinone antibacterials” (2004)
≈ marks a conversion by molar mass, not a printed value.

Legend:
Type in all cases: functional
[1] = test system: Enterococcus faecalis; test: Minimum inhibitory concentration against Enterococcus faecalis (strain A20688) in absence of calf serum
Method in brief: (§1)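 Broth microdilution MIC per NCCLS method in Mueller-Hinton broth without serum. Final inoculum approximately 5·10⁵ CFU/well in microtiter plates, incubated 35 °C for 18 h in ambient air.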

[2] = test system: Staphylococcus aureus; test: Minimum inhibitory concentration against Staphylococcus aureus (strain A15090) in absence of calf serum; method in brief: as §1
[3] = test system: Enterococcus faecalis; test: Minimum inhibitory concentration against Enterococcus faecalis (strain A20688) in presence of 50% calf serum
Method in brief: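 Broth microdilution MIC per NCCLS method in Mueller-Hinton broth supplemented with 50% calf serum. Final inoculum approximately 5·10⁵ CFU/well, incubated 35 °C for 18 h in ambient air.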

[4] = test system: Staphylococcus aureus; test: Minimum inhibitory concentration against Staphylococcus aureus (strain A15090) in presence of 50% calf serum
Method in brief: (§2)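 Microbroth dilution MIC following the NCCLS method, with 50% calf serum added. Mueller-Hinton broth, inoculum approximately 5·10⁵ CFU/well, incubated at 35 °C for 18 h in ambient air.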

[5] = test system: Haemophilus influenzae; test: Minimum inhibitory concentration against Haemophilus influenzae (strain A20191) in absence of calf serum
Method in brief: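 MIC by NCCLS microbroth dilution in Haemophilus test medium broth without serum. Inoculum approximately 5·10⁵ CFU/well in microtiter plates, incubated at 35 °C for 18 h in ambient air.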

[6] = test system: Staphylococcus aureus; test: Minimum inhibitory concentration against methicillin resistant Staphylococcus aureus (strain A27223) in absence of calf serum
Method in brief: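 Microbroth dilution MIC following the NCCLS method, no serum added. Mueller-Hinton broth, inoculum approximately 5·10⁵ CFU/well, incubated at 35 °C for 18 h in ambient air.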

[7] = test system: Staphylococcus aureus; test: Minimum inhibitory concentration against methicillin resistant Staphylococcus aureus (strain A27223) in presence of 50% calf serum; method in brief: as §2

Compound | MIC [1] [µg/mL] | MIC [2] [µg/mL] | MIC [3] [µg/mL] | MIC [4] [µg/mL] | MIC [5] [µg/mL] | MIC [6] [µg/mL] | MIC [7] [µg/mL]
CC(=O)NCn1cc(-c2ccc(Br)cc2)c(=O)o1 | 8 (≈ 25.7 µM) | 4 (≈ 12.9 µM) | > 64 | > 64 | 8 (≈ 25.7 µM) | 2 (≈ 6.43 µM) | 
CC(=O)NCn1cc(-c2cccc(Cl)c2)c(=O)o1 | 16 (≈ 60 µM) | 8 (≈ 30 µM) | > 64 | > 64 | 32 (≈ 120 µM) | 4 (≈ 15 µM) | 16
CC(=O)NCn1cc(-c2cc(F)cc(F)c2)c(=O)o1 | 32 (≈ 119 µM) | 8 (≈ 29.8 µM) |  |  | > 64 | 8 (≈ 29.8 µM) | 
CC(=O)NC[C@H]1CN(c2ccc(N3CCOCC3)c(F)c2)C(=O)O1 [LINEZOLID] | 0.5 (≈ 1.48 µM) | 1 (≈ 2.96 µM) | 0.5 | 1 | 8 (≈ 23.7 µM) | 1 (≈ 2.96 µM) | 1
CC(=O)NCn1cc(-c2cccc(F)c2)c(=O)o1 | 16 (≈ 63.9 µM) | 8 (≈ 32 µM) |  |  | > 64 | 4 (≈ 16 µM) | 
Oc1oncc1-c1ccc2c(c1)OCO2 | > 128 | > 128 | > 64 | > 64 | > 64 |  | 
CC(=O)NCn1cc(-c2ccc(-c3ccccc3)cc2)c(=O)o1 | 4 (≈ 13 µM) | 4 (≈ 13 µM) | 64 | > 64 | 16 (≈ 51.9 µM) | 1 (≈ 3.24 µM) | 64
Oc1oncc1-c1ccc(-c2ccccc2)cc1 | > 128 | > 128 | > 64 | > 64 | > 64 |  | 
CC(=O)NCn1cc(-c2cccc(C(F)(F)F)c2)c(=O)o1 | 64 (≈ 213 µM) | 32 (≈ 107 µM) | > 64 | 64 | > 64 | 16 (≈ 53.3 µM) | 64
COc1cccc(-c2cn(CNC(C)=O)oc2=O)c1 | 32 (≈ 122 µM) | 32 (≈ 122 µM) | > 64 | 64 | > 64 | 16 (≈ 61 µM) | > 64
CC(=O)NCn1cc(-c2ccc(Cl)cc2)c(=O)o1 | 8 (≈ 30 µM) | 8 (≈ 30 µM) |  |  | 32 (≈ 120 µM) | 4 (≈ 15 µM) | 
CC(=O)NCn1cc(-c2ccc(F)c(F)c2)c(=O)o1 | > 128 | 128 (≈ 477 µM) | > 64 | > 64 | > 64 | > 128 | 
CSc1ccc(-c2cnoc2O)cc1 | > 128 | > 128 | > 64 | > 64 | > 64 |  | 
